Measurements from the M2OR odorant receptor database.
Numbering of substitutions follows the chain as printed.

Legend:
Conditions in all cases: stereoisomer not certain
OR2G2 (Homo sapiens) = target: T1, OR2G2 (Homo sapiens) (UniProt Q8NGZ5)
T1 sequence (whole entry): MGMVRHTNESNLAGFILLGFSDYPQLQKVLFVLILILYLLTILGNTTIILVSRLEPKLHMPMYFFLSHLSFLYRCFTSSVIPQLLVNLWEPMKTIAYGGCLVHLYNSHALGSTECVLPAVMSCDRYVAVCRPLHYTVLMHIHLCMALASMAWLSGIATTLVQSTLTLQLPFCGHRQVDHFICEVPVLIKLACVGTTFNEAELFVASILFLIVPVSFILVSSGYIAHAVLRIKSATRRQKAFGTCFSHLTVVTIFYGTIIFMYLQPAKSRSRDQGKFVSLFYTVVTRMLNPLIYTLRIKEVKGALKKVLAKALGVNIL
Summary of the method: (§1)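 Whether a receptor–molecule pair is responsive (active) rests on the original authors' judgment that its measured signal was statistically different from baseline. Pairs without that judgment are non-responsive (inactive). Sources used varied assay methods, commonly transient luciferase assays in mammalian cell lines.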

OR2F1 (Homo sapiens) = target: T2, OR2F1 (Homo sapiens) (UniProt Q13607)
T2 sequence (whole entry): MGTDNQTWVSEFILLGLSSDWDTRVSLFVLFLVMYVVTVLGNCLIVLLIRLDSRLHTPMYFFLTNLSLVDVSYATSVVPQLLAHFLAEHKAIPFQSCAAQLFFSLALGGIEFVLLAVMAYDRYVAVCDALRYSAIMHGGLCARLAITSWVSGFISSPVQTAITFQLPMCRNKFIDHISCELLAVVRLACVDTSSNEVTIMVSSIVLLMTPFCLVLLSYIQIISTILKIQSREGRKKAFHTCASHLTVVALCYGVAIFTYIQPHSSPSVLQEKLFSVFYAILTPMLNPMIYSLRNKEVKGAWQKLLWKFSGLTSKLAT
Summary of the method: as §1

OR2F2 (Homo sapiens) = target: T3, OR2F2 (Homo sapiens) (UniProt O95006)
T3 sequence (whole entry): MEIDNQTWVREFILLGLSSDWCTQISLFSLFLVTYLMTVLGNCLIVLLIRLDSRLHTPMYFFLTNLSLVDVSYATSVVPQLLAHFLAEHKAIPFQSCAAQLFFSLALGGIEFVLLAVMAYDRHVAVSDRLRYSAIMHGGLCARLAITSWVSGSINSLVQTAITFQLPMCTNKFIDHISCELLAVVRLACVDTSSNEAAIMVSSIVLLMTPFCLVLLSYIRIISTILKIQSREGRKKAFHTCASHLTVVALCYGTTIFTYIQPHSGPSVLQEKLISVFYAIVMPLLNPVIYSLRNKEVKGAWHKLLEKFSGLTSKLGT
Summary of the method: as §1

OR2G2 L167P R236G = tested on: T4, OR2G2 L167P R236G
T4 sequence (whole entry): T1 sequence (whole entry) with L167P, R236G
Summary of the method: as §1

OR2G3 (Homo sapiens) = target: T5, OR2G3 (Homo sapiens) (UniProt Q8NGZ4)
T5 sequence (whole entry): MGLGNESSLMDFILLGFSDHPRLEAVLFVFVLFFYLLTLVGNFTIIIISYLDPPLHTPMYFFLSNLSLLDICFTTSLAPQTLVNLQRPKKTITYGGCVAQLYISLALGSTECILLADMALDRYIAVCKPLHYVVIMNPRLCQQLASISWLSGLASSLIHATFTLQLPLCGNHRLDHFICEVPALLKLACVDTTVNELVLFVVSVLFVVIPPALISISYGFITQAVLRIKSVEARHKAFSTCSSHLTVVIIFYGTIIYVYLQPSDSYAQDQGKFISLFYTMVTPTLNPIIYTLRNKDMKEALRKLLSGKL
Summary of the method: as §1

OR2G3 I289V = tested on: T6, OR2G3 I289V
T6 sequence (whole entry): T5 sequence (whole entry) with I289V
Summary of the method: as §1

OR2G6 (Homo sapiens) = target: T7, OR2G6 (Homo sapiens) (UniProt Q5TZ20)
T7 sequence (whole entry): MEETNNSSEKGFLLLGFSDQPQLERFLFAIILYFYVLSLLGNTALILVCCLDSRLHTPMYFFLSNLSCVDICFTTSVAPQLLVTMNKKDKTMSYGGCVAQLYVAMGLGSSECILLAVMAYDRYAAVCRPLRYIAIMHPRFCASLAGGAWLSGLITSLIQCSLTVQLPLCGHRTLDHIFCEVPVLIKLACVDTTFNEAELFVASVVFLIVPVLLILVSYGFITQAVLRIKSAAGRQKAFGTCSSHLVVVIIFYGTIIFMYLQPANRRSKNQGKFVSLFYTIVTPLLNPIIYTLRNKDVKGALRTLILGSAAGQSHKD
Summary of the method: as §1

OR2H1 (Homo sapiens) = target: T8, OR2H1 (Homo sapiens) (UniProt Q9GZK4)
T8 sequence (whole entry): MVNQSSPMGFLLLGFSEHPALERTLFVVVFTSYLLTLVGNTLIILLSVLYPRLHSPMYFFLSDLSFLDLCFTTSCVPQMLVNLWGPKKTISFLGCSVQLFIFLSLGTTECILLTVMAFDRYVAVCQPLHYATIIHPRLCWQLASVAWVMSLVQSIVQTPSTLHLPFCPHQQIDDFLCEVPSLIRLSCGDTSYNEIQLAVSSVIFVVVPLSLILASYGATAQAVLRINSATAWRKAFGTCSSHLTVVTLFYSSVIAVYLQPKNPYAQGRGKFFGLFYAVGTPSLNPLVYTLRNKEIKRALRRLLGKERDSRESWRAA
Summary of the method: as §1

OR2H2 (Homo sapiens) = target: T9, OR2H2 (Homo sapiens) (UniProt O95918)
T9 sequence (whole entry): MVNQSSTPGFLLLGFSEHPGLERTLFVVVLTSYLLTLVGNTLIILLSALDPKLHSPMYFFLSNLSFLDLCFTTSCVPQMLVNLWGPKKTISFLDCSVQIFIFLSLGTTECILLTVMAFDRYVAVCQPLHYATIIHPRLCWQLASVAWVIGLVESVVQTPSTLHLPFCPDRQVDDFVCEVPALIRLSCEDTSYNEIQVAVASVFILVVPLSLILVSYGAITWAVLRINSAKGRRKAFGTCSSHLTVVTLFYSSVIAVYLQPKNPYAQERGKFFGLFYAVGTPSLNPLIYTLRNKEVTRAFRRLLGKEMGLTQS
Summary of the method: as §1

OR2H2 = tested on: T10, OR2H2
T10 sequence (whole entry): T9 sequence (whole entry) with L30F, A48V
Summary of the method: as §1

OR2J1 (Homo sapiens) = target: T11, OR2J1 (Homo sapiens) (UniProt Q9GZK6)
T11 sequence (whole entry): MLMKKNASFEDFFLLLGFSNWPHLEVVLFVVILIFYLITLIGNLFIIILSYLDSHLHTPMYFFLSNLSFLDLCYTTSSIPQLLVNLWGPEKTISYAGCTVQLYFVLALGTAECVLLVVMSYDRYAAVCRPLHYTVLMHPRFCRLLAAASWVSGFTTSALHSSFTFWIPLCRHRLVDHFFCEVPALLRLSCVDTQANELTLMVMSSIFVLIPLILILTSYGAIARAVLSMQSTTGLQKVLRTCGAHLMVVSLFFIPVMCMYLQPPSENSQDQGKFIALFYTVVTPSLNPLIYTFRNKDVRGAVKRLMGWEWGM
Summary of the method: as §1

OR2J1 L14I V182A = tested on: T12, OR2J1 L14I V182A
T12 sequence (whole entry): T11 sequence (whole entry) with L14I, V182A
Summary of the method: as §1

OR2J2 = tested on: T13, OR2J2
T13 sequence (whole entry): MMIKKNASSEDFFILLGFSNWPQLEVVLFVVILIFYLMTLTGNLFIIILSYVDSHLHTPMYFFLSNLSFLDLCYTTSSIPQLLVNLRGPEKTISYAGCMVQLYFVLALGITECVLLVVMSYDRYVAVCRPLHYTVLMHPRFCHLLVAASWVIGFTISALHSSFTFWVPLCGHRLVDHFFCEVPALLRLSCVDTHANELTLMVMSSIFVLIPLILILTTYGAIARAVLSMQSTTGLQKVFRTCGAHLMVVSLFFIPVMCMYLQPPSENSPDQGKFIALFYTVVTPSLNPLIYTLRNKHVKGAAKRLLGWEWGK
Summary of the method: as §1

OR2J3 (Homo sapiens) = target: T14, OR2J3 (Homo sapiens) (UniProt O76001)
T14 sequence (whole entry): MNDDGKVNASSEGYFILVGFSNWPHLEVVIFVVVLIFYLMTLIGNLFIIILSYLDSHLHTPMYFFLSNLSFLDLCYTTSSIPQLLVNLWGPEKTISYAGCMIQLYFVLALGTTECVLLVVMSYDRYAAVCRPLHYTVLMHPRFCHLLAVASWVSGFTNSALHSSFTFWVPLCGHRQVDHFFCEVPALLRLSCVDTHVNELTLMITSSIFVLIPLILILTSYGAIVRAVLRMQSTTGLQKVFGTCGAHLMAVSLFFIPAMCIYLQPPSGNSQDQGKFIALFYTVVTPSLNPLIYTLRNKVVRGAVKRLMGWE
Summary of the method: as §1

OR2J3 = tested on: T15, OR2J3
T15 sequence (whole entry): T14 sequence (whole entry) with V228I, I261M
Summary of the method: as §1

OR2K2 (Homo sapiens) = target: T16, OR2K2 (Homo sapiens) (UniProt Q8NGT1)
T16 sequence (whole entry): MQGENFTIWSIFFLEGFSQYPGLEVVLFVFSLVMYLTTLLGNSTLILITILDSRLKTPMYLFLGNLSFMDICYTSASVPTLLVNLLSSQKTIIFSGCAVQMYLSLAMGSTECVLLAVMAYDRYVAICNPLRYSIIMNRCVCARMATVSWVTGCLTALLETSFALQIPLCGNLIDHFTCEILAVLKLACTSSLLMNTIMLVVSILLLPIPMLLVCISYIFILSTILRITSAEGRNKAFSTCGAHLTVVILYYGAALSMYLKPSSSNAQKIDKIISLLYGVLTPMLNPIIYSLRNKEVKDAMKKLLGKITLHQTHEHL
Summary of the method: as §1

OR2J2 (Homo sapiens) = target: T17, OR2J2 (Homo sapiens) (UniProt O76002)
T17 sequence (whole entry): T13 sequence (whole entry) with Y74H, T111A, V146A, T218A
Summary of the method: as §1

Measured: odorant receptor agonist call;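 note: active if original authors judged signal statistically different from baseline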

C=CC(C)(CCC=C(C)C)OC(C)=O (configuration not stated)
inactive: OR2G2 (Homo sapiens)

CC(=O)C=CC1=C(C)CCCC1(C)C
inactive: OR2G2 (Homo sapiens)

C=CC(C)(O)CCC=C(C)CCC=C(C)C (configuration not stated)
inactive: OR2G2 (Homo sapiens)

CCCC(S)CCOC(C)=O (configuration not stated)
inactive: OR2F1 (Homo sapiens) | OR2F2 (Homo sapiens) | OR2G2 (Homo sapiens) | OR2G2 L167P R236G | OR2G3 (Homo sapiens) | OR2G3 I289V | OR2G6 (Homo sapiens) | OR2H1 (Homo sapiens) | OR2H2 (Homo sapiens) | OR2H2 | OR2J1 (Homo sapiens) | OR2J1 L14I V182A | OR2J2 | OR2J3 (Homo sapiens) | OR2J3 | OR2K2 (Homo sapiens)

Cc1cnc(C)c(C)n1
inactive: OR2F1 (Homo sapiens) | OR2F2 (Homo sapiens) | OR2G2 (Homo sapiens) | OR2G2 L167P R236G | OR2G3 (Homo sapiens) | OR2G3 I289V | OR2G6 (Homo sapiens) | OR2H1 (Homo sapiens) | OR2H2 (Homo sapiens) | OR2H2 | OR2J1 (Homo sapiens) | OR2J1 L14I V182A | OR2J2 | OR2J3 (Homo sapiens) | OR2J3 | OR2K2 (Homo sapiens)

CC1=NC(C)C(C)S1 (configuration not stated)
inactive: OR2F1 (Homo sapiens) | OR2F2 (Homo sapiens) | OR2G2 (Homo sapiens) | OR2G2 L167P R236G | OR2G3 (Homo sapiens) | OR2G3 I289V | OR2G6 (Homo sapiens) | OR2H1 (Homo sapiens) | OR2H2 (Homo sapiens) | OR2H2 | OR2J1 (Homo sapiens) | OR2J1 L14I V182A | OR2J2 | OR2J3 (Homo sapiens) | OR2J3 | OR2K2 (Homo sapiens)

CCC=C(C)C(O)CCCCC (configuration not stated)
inactive: OR2G2 (Homo sapiens)

CC(CO)CS (configuration not stated)
inactive: OR2F1 (Homo sapiens) | OR2F2 (Homo sapiens) | OR2G2 (Homo sapiens) | OR2G3 (Homo sapiens) | OR2G6 (Homo sapiens) | OR2H1 (Homo sapiens) | OR2H2 (Homo sapiens) | OR2J1 (Homo sapiens) | OR2J2 (Homo sapiens) | OR2J3 (Homo sapiens) | OR2K2 (Homo sapiens)

CC(CC=O)c1ccc(C(C)(C)C)cc1 (configuration not stated)
inactive: OR2G2 (Homo sapiens)

CC(=O)c1c(C)c([N+](=O)[O-])c(C(C)(C)C)c([N+](=O)[O-])c1C
inactive: OR2F1 (Homo sapiens) | OR2F2 (Homo sapiens) | OR2G2 (Homo sapiens) | OR2G3 (Homo sapiens) | OR2G6 (Homo sapiens) | OR2H1 (Homo sapiens) | OR2H2 (Homo sapiens) | OR2J1 (Homo sapiens) | OR2J2 (Homo sapiens) | OR2J3 (Homo sapiens) | OR2K2 (Homo sapiens)

CCc1ccc(CC(C)(C)C=O)cc1
inactive: OR2G2 (Homo sapiens)

CC=CC(=O)C1C(C)=CCCC1(C)C (configuration not stated)
active: OR2G2 (Homo sapiens)
